How the values were obtained:
Alpha amylase = target: T1, Alpha amylase (Homo sapiens, UniProt P0DUB6); test: Inhibition of alpha-amylase (unknown origin) using starch as substrate preincubated for 10 mins followed by substrate addition and measured after 10 mins by dinitrosalicylic acid reagent based assay
T1 sequence (P0DUB6 whole entry): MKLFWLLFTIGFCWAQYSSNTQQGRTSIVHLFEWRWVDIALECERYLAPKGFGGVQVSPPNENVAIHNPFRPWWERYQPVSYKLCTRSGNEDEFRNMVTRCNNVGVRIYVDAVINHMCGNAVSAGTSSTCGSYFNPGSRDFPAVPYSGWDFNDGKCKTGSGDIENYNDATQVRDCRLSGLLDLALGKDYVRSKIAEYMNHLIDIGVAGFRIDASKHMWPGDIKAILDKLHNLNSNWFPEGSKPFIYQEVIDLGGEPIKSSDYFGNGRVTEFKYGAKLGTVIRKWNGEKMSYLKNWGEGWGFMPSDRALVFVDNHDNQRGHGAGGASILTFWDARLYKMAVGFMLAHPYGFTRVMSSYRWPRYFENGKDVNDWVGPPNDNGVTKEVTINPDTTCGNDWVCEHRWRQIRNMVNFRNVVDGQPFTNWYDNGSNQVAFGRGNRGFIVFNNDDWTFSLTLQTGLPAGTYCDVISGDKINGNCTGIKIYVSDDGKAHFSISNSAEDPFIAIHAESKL
Summary of the method: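 Enzyme at 0.5 mg/mL in […] pH 6.9, preincubated 10 min at 25 °C with test sample (100, 200, 400, 800, 1000 µg/mL). Then 1% starch in 0.02 M sodium phosphate pH 6.9 added, 10 min at 25 °C.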

[1] = Inhibition of rat intestinal alpha-glucosidase using p-nitrophenyl-alpha-D-glucopyranoside as substrate preincubated for 5 mins followed by substrate addition and measured after 5 mins by spectrophotometric analysis
Summary of the method: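 Enzyme source: rat intestinal acetone powder in saline (100:1 w/v), sonicated and centrifuged; supernatant used. Samples (5 mg/mL in DMSO) in 100 mM phosphate buffer pH 6.8, incubated 5 min with enzyme. Then 5 mM p-nitrophenyl-α-D-glucopyranoside added, and p-nitrophenol read at 405 nm after 5 min. Blanks had buffer in place of substrate, controls had DMSO. Inhibition computed from control and sample absorbance.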

Homo sapiens [2] = organism: Homo sapiens; test: Uncompetitive inhibition of alpha-glucosidase (unknown origin) assessed as Vmax using varying levels of para-nitrophenyl-R-D-maltoside as substrate incubated for 30 mins by Lineweaver-Burk plot analysis
Summary of the method: (§1)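 Enzyme at 0.2 mg/mL per well in deionized water with PIPES pH 7.0. Inhibitor at 0.0625–0.4 mM (0.0625, 0.125, 0.3, 0.4), substrate p-nitrophenyl-R-D-maltoside at 0.1, 0.2, 0.4, 0.8 and 1.0 mM. Incubated 30 min at 25 °C with readings at 1-min intervals on a plate reader. Km and Vmax derived by enzyme-kinetic graph fitting.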

Homo sapiens [3] = organism: Homo sapiens; test: Uncompetitive inhibition of alpha-glucosidase (unknown origin) assessed as Km using varying levels of para-nitrophenyl-R-D-maltoside as substrate incubated for 30 mins by Lineweaver-Burk plot analysis; summary of the method: as §1
[4] = system: C(=N/n1cnnc1)\c1cc2ccccc2[nH]1; test: (§2) Mixed type inhibition of alpha-amylase (unknown origin) assessed as Vmax using varying levels of para-nitrophenyl-R-D-maltoside as substrate incubated for 30 mins by Lineweaver-Burk plot analysis; conditions: Homo sapiens
Summary of the method: (§3)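 Kinetics run with inhibitor at 0.0625, 0.125, 0.3 and 0.4 mM and p-nitrophenyl-R-D-maltoside at 0.1, 0.2, 0.4, 0.8 and 1.0 mM. Enzyme at 0.2 mg/mL per well in deionized water, PIPES buffer pH 7.0, 30 min at 25 °C, absorbance on a plate reader. Vmax and Km obtained by enzyme-kinetic graph fitting.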

[5] = system: COc1cc(/C=N/n2cnnc2)cc(OC)c1Br; test: as §2; conditions: Homo sapiens; summary of the method: as §3
[6] = system: COc1cc(/C=N/n2cnnc2)ccc1F; test: as §2; conditions: Homo sapiens; summary of the method: as §3
[7] = system: COc1ccc(/C=N/n2cnnc2)c(F)c1; test: as §2; conditions: Homo sapiens; summary of the method: as §3
[8] = system: Clc1ccc(/C=N/n2cnnc2)c(Cl)c1; test: as §2; conditions: Homo sapiens; summary of the method: as §3
Nc1ncccc1/C=N/n1cnnc1 [9] = test: as §2; conditions: Homo sapiens; summary of the method: as §3
[10] = system: O=[N+]([O-])c1cc(O)cc(/C=N/n2cnnc2)c1; test: as §2; conditions: Homo sapiens; summary of the method: as §3
[11] = system: O=[N+]([O-])c1ccc(/C=N/n2cnnc2)cc1; test: as §2; conditions: Homo sapiens; summary of the method: as §3
[12] = system: Oc1ccc(/C=N/n2cnnc2)cc1Br; test: as §2; conditions: Homo sapiens; summary of the method: as §3
Oc1ccc(/C=N/n2cnnc2)cc1 [13] = test: as §2; conditions: Homo sapiens; summary of the method: as §3
[14] = system: C(=N/n1cnnc1)\c1cc2ccccc2[nH]1; test: (§4) Mixed type inhibition of alpha-amylase (unknown origin) assessed as Km using varying level of para-nitrophenyl-R-D-maltoside as substrate incubated for 30 mins by Lineweaver-Burk plot analysis; conditions: Homo sapiens; summary of the method: as §3
[15] = system: COc1cc(/C=N/n2cnnc2)cc(OC)c1Br; test: as §4; conditions: Homo sapiens; summary of the method: as §3
[16] = system: COc1cc(/C=N/n2cnnc2)ccc1F; test: as §4; conditions: Homo sapiens; summary of the method: as §3
[17] = system: COc1ccc(/C=N/n2cnnc2)c(F)c1; test: as §4; conditions: Homo sapiens; summary of the method: as §3
[18] = system: Clc1ccc(/C=N/n2cnnc2)c(Cl)c1; test: as §4; conditions: Homo sapiens; summary of the method: as §3
Nc1ncccc1/C=N/n1cnnc1 [19] = test: as §4; conditions: Homo sapiens; summary of the method: as §3
[20] = system: O=[N+]([O-])c1cc(O)cc(/C=N/n2cnnc2)c1; test: as §4; conditions: Homo sapiens; summary of the method: as §3
[21] = system: O=[N+]([O-])c1ccc(/C=N/n2cnnc2)cc1; test: as §4; conditions: Homo sapiens; summary of the method: as §3
[22] = system: Oc1ccc(/C=N/n2cnnc2)cc1Br; test: as §4; conditions: Homo sapiens; summary of the method: as §3
Oc1ccc(/C=N/n2cnnc2)cc1 [23] = test: as §4; conditions: Homo sapiens; summary of the method: as §3

Compound	IC50 (Alpha amylase) [µM]	IC50 [1] [µM]	further results
O=[N+]([O-])c1ccc(/C=N/n2cnnc2)cc1	2.36	2.47	Vmax (Homo sapiens [2]): 680 µM/min; Km (Homo sapiens [3]): 500 µM
Oc1ccc(/C=N/n2cnnc2)cc1Br	2.27	2.37	Vmax (Homo sapiens [2]): 698 µM/min; Km (Homo sapiens [3]): 400 µM
CCOc1cc(/C=N/n2cnnc2)ccc1OC	5.22	5.47	
Clc1ccc(/C=N/n2cnnc2)c(Cl)c1	2.18	2.49	Vmax (Homo sapiens [2]): 685 µM/min; Km (Homo sapiens [3]): 500 µM
COc1ccc(Br)cc1/C=N/n1cnnc1	3.3	3.46	
CC(C)(C)c1cc(/C=N/n2cnnc2)c(C(C)(C)C)cc1O	6.23	6.34	
COc1cc(/C=N/n2cnnc2)cc(OC)c1OC	5.12	5.46	
CC(C)(C)c1ccc(/C=N/n2cnnc2)cc1	6.44	6.37	
Oc1ccc(/C=N/n2cnnc2)cc1O	5.69	5.44	
O=[N+]([O-])c1cc(O)cc(/C=N/n2cnnc2)c1	2.41	2.31	Vmax (Homo sapiens [2]): 695 µM/min; Km (Homo sapiens [3]): 500 µM
Cc1ccc(/C=N/n2cnnc2)c(C)c1	4.34	4.27	
CCOc1ccc(/C=N/n2cnnc2)cc1OC	5.24	5.36	
COc1cc(/C=N/n2cnnc2)cc(OC)c1O	3.31	3.27	
O=[N+]([O-])c1cccc(/C=N/n2cnnc2)c1	5.97	5.37	
C[C@H]1O[C@H](O[C@H]2[C@H](O)[C@@H](O)[C@@H](O[C@H]3[C@H](O)[C@@H](O)C(O)O[C@@H]3CO)O[C@@H]2CO)[C@H](O)[C@@H](O)[C@@H]1N[C@H]1C=C(CO)[C@@H](O)[C@H](O)[C@H]1O (some centres not stated) [ACARBOSE]		1.99	
O=[N+]([O-])c1ccc(Cl)c(/C=N/n2cnnc2)c1	4.46	4.37	
Oc1ccc(/C=N/n2cnnc2)c(O)c1O	5.92	5.74	
COc1ccc(Br)c(/C=N/n2cnnc2)c1O	5.25	5.52	

Compound	IC50 (Alpha amylase) [µM]	IC50 [1] [µM]	further results
COc1ccc(/C=N/n2cnnc2)c(OC)c1	4.37	4.28	
Alpha amylase (Homo sapiens) (from UniProt P0DUB6)			Vmax [4]: 256 µM/min; Vmax [5]: 242 µM/min; Vmax [6]: 241 µM/min; Vmax [7]: 238 µM/min; Vmax [8]: 221 µM/min; Vmax (Nc1ncccc1/C=N/n1cnnc1 [9]): 213 µM/min; Vmax [10]: 232 µM/min; Vmax [11]: 207 µM/min; Vmax [12]: 221 µM/min; Vmax (Oc1ccc(/C=N/n2cnnc2)cc1 [13]): 237 µM/min; Km [14]: 1500 µM; Km [15]: 1300 µM; Km [16]: 1300 µM; Km [17]: 1300 µM; Km [18]: 1200 µM; Km (Nc1ncccc1/C=N/n1cnnc1 [19]): 1000 µM; Km [20]: 1300 µM; Km [21]: 900 µM; Km [22]: 1200 µM; Km (Oc1ccc(/C=N/n2cnnc2)cc1 [23]): 1300 µM
C(=N\n1cnnc1)/c1cc2ccccc2[nH]1	2.01	2.09	Vmax (Homo sapiens [2]): 703 µM/min; Km (Homo sapiens [3]): 300 µM
Clc1ccc(/C=N/n2cnnc2)cc1	4.36	4.28	
COc1cccc(OC)c1/C=N/n1cnnc1	4.37	4.29	
COc1ccc(/C=N/n2cnnc2)cc1OCc1ccccc1	6.23	6.54	
COc1cc(/C=N/n2cnnc2)cc(OC)c1Br	2.25	2.52	Vmax (Homo sapiens [2]): 690 µM/min; Km (Homo sapiens [3]): 700 µM
Oc1ccc(/C=N/n2cnnc2)c(O)c1	5.95	5.44	
C(=N\n1cnnc1)/c1cc2ccc3cccc4ccc(c1)c2c34	6.41	6.3	
Oc1ccc(/C=N/n2cnnc2)cc1	2.99	2.62	Vmax (Homo sapiens [2]): 701 µM/min; Km (Homo sapiens [3]): 400 µM
COc1ccc(/C=N/n2cnnc2)c(F)c1	2.9	2.33	Vmax (Homo sapiens [2]): 701 µM/min; Km (Homo sapiens [3]): 500 µM
Oc1ccc(O)c(/C=N/n2cnnc2)c1	5.27	5.37	
C(=N\n1cnnc1)/c1c2ccccc2cc2ccccc12	5.27	5.41	
Nc1ncccc1/C=N/n1cnnc1	2.28	2.44	Vmax (Homo sapiens [2]): 685 µM/min; Km (Homo sapiens [3]): 500 µM
C(=N\n1cnnc1)/c1ccc(OCc2ccccc2)cc1	5.04	5.44	
COc1cc(/C=N/n2cnnc2)ccc1O	5.94	5.3	
COc1cc(/C=N/n2cnnc2)ccc1F	2.33	2.27	Vmax (Homo sapiens [2]): 697 µM/min; Km (Homo sapiens [3]): 500 µM

— ChEMBL document CHEMBL4622848, “Syntheses, in vitro α-amylase and α-glucosidase dual inhibitory activities of 4-amino-1,2,4-triazole derivatives their molecular docking and kinetic studies” (Bioorg Med Chem, 2020)
